Test results from ChEMBL document CHEMBL1134286, “Novel erythromycin derivatives with aryl groups tethered to the C-6 position are potent protein synthesis inhibitors and active against multidrug-resistant respiratory pathogens” (J Med Chem, 2001).
In brackets after ≈: the same amount, converted by molar mass.

Columns and labels:
Type in all cases: functional
Staphylococcus aureus [1] = assay: Minimum inhibitory concentration against Staphylococcus aureus ATCC 6538PEry-S; settings: ATCC 6538P
Summary of the method: (§1)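 MICs were determined by agar dilution following National Committee for Clinical Laboratory Standards recommendations. Values are in µg/mL.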

[2] = Minimum inhibitory concentration against Streptococcus pyogenes EES 61 Ery-S; summary of the method: as §1
[3] = Minimum inhibitory concentration against Streptococcus pyogenes 930MLSB; summary of the method: as §1
Staphylococcus aureus [4] = assay: Minimum inhibitory concentration against Staphylococcus aureus A 5278 MLSB-c; summary of the method: as §1
[5] = Minimum inhibitory concentration against Haemophilus influenzae DILL Amp-R; summary of the method: as §1
[6] = Minimum inhibitory concentration against Streptococcus pneumoniae 5737 MLSB; summary of the method: as §1
Staphylococcus aureus [7] = assay: Minimum inhibitory concentration against Staphylococcus aureus A 5177 MLSB-i; summary of the method: as §1
[8] = Minimum inhibitory concentration against Streptococcus pyogenes PIU2548 efflux; summary of the method: as §1
Streptococcus pneumoniae [9] = assay: Minimum inhibitory concentration against Streptococcus pneumoniae 5649 efflux; summary of the method: as §1
Streptococcus pneumoniae [10] = assay: Minimum inhibitory concentration against Streptococcus pneumoniae ATCC 6303 Ery-S; summary of the method: as §1

Row | SMILES | MIC (Staphylococcus aureus [1]) | MIC [2] | MIC [3] | MIC (Staphylococcus aureus [4]) | MIC [5] | MIC [6] | MIC (Staphylococcus aureus [7]) | MIC [8] | MIC (Streptococcus pneumoniae [9]) | MIC (Streptococcus pneumoniae [10])
1 | CC[C@H]1OC(=O)[C@H](C)C(=O)[C@H](C)[C@@H](O[C@@H]2O[C@H](C)C[C@H](N(C)C)[C@H]2O)[C@](C)(OCCNCCCCc2ccccc2)C[C@@H](C)C(=O)[C@H](C)[C@H]2NC(=O)O[C@@]21C | 0.39 µg/mL (≈ 0.504 µM) | 0.125 µg/mL (≈ 0.161 µM) | > 128 µg/mL | > 100 µg/mL | 4 µg/mL (≈ 5.17 µM) | 16 µg/mL (≈ 20.7 µM) | 0.2 µg/mL (≈ 0.258 µM) | 2 µg/mL (≈ 2.58 µM) | 2 µg/mL (≈ 2.58 µM) | 0.03 µg/mL (≈ 0.0388 µM)
2 | CC[C@H]1OC(=O)[C@H](C)C(=O)[C@H](C)[C@@H](O[C@@H]2O[C@H](C)C[C@H](N(C)C)[C@H]2O)[C@](C)(OC/C=C/c2cncc3ccccc23)C[C@@H](C)C(=O)[C@H](C)[C@H]2NC(=O)O[C@@]21C | 0.1 µg/mL (≈ 0.131 µM) | 0.004 µg/mL (≈ 0.00522 µM) | 8 µg/mL (≈ 10.4 µM) | > 100 µg/mL | 2 µg/mL (≈ 2.61 µM) | 64 µg/mL (≈ 83.6 µM) | 0.1 µg/mL (≈ 0.131 µM) | 0.125 µg/mL (≈ 0.163 µM) | 0.25 µg/mL (≈ 0.326 µM) | 0.004 µg/mL (≈ 0.00522 µM)
3 | CC[C@H]1OC(=O)[C@H](C)C(=O)[C@H](C)[C@@H](O[C@@H]2O[C@H](C)C[C@H](N(C)C)[C@H]2O)[C@](C)(OC/C=C/c2ccc(OC)cc2)C[C@@H](C)C(=O)[C@H](C)[C@@H](O)[C@]1(C)O | 1.56 µg/mL (≈ 2.17 µM) | 0.25 µg/mL (≈ 0.347 µM) | 64 µg/mL (≈ 88.9 µM) | > 100 µg/mL | 128 µg/mL (≈ 178 µM) | 128 µg/mL (≈ 178 µM) | 1.56 µg/mL (≈ 2.17 µM) | 2 µg/mL (≈ 2.78 µM) | 2 µg/mL (≈ 2.78 µM) | 1 µg/mL (≈ 1.39 µM)
4 | CC[C@H]1OC(=O)[C@H](C)C(=O)[C@H](C)[C@@H](O[C@@H]2O[C@H](C)C[C@H](N(C)C)[C@H]2O)[C@](C)(OC/C=C/c2cnc3ccccc3c2)C[C@@H](C)C(=O)[C@H](C)[C@H]2N(N)C(=O)O[C@]12C | 0.1 µg/mL (≈ 0.128 µM) | 0.015 µg/mL (≈ 0.0192 µM) | 64 µg/mL (≈ 82 µM) | > 100 µg/mL | 2 µg/mL (≈ 2.56 µM) | 64 µg/mL (≈ 82 µM) | 0.1 µg/mL (≈ 0.128 µM) | 0.5 µg/mL (≈ 0.64 µM) | 0.25 µg/mL (≈ 0.32 µM) | 0.015 µg/mL (≈ 0.0192 µM)
5 | CC[C@H]1OC(=O)[C@H](C)C(=O)[C@H](C)[C@@H](O[C@@H]2O[C@H](C)C[C@H](N(C)C)[C@H]2O)[C@](C)(OCCNCCCc2cnc3ccccc3c2)C[C@@H](C)C(=O)[C@H](C)[C@H]2NC(=O)O[C@@]21C | 0.2 µg/mL (≈ 0.247 µM) | 0.03 µg/mL (≈ 0.037 µM) | > 100 µg/mL | > 100 µg/mL | 4 µg/mL (≈ 4.93 µM) | 2 µg/mL (≈ 2.47 µM) | 0.39 µg/mL (≈ 0.481 µM) | 2 µg/mL (≈ 2.47 µM) | 2 µg/mL (≈ 2.47 µM) | 0.03 µg/mL (≈ 0.037 µM)
6 | CC[C@H]1OC(=O)[C@H](C)C(=O)[C@H](C)[C@@H](O[C@@H]2O[C@H](C)C[C@H](N(C)C)[C@H]2O)[C@](C)(OC/C=C/c2cnc3ccccc3c2)C[C@@H](C)C(=O)[C@H](C)[C@H]2N(OC)C(=O)O[C@]12C | 0.1 µg/mL (≈ 0.126 µM) | 0.03 µg/mL (≈ 0.0377 µM) | 64 µg/mL (≈ 80.4 µM) | > 100 µg/mL | 8 µg/mL (≈ 10.1 µM) | 64 µg/mL (≈ 80.4 µM) | 0.1 µg/mL (≈ 0.126 µM) | 0.5 µg/mL (≈ 0.628 µM) | 0.5 µg/mL (≈ 0.628 µM) | 0.06 µg/mL (≈ 0.0754 µM)

Results, then the compound that gave them:

Row | MIC (Staphylococcus aureus [1]) | MIC [2] | MIC [3] | MIC (Staphylococcus aureus [4]) | MIC [5] | MIC [6] | MIC (Staphylococcus aureus [7]) | MIC [8] | MIC (Streptococcus pneumoniae [9]) | MIC (Streptococcus pneumoniae [10]) | SMILES
7 | 0.1 µg/mL (≈ 0.132 µM) | 0.03 µg/mL (≈ 0.0397 µM) | 4 µg/mL (≈ 5.3 µM) | > 100 µg/mL | 4 µg/mL (≈ 5.3 µM) | 8 µg/mL (≈ 10.6 µM) | 0.1 µg/mL (≈ 0.132 µM) | 2 µg/mL (≈ 2.65 µM) | 4 µg/mL (≈ 5.3 µM) | 0.03 µg/mL (≈ 0.0397 µM) | CC[C@H]1OC(=O)[C@H](C)C(=O)[C@H](C)[C@@H](O[C@@H]2O[C@H](C)C[C@H](N(C)C)[C@H]2O)[C@](C)(OC/C=C/c2ccc3[nH]cnc3c2)C[C@@H](C)C(=O)[C@H](C)[C@H]2NC(=O)O[C@@]21C
8 | 0.1 µg/mL (≈ 0.131 µM) | 0.015 µg/mL (≈ 0.0196 µM) | 16 µg/mL (≈ 20.9 µM) | 50 µg/mL (≈ 65.4 µM) | 4 µg/mL (≈ 5.23 µM) | 8 µg/mL (≈ 10.5 µM) | 0.1 µg/mL (≈ 0.131 µM) | 0.25 µg/mL (≈ 0.327 µM) | 0.25 µg/mL (≈ 0.327 µM) | 0.015 µg/mL (≈ 0.0196 µM) | CC[C@H]1OC(=O)[C@H](C)C(=O)[C@H](C)[C@@H](O[C@@H]2O[C@H](C)C[C@H](N(C)C)[C@H]2O)[C@](C)(OC/C=C/c2cccc3ccccc23)C[C@@H](C)C(=O)[C@H](C)[C@H]2NC(=O)O[C@@]21C
9 | 0.1 µg/mL (≈ 0.128 µM) | 0.03 µg/mL (≈ 0.0383 µM) | 16 µg/mL (≈ 20.4 µM) | > 100 µg/mL | 2 µg/mL (≈ 2.55 µM) | 4 µg/mL (≈ 5.11 µM) | 0.1 µg/mL (≈ 0.128 µM) | 2 µg/mL (≈ 2.55 µM) | 2 µg/mL (≈ 2.55 µM) | 0.03 µg/mL (≈ 0.0383 µM) | CC[C@H]1OC(=O)[C@H](C)C(=O)[C@H](C)[C@@H](O[C@@H]2O[C@H](C)C[C@H](N(C)C)[C@H]2O)[C@](C)(OCCNCc2cnc3ccccc3c2)C[C@@H](C)C(=O)[C@H](C)[C@H]2NC(=O)O[C@@]21C
10 | 0.05 µg/mL (≈ 0.0653 µM) | 0.03 µg/mL (≈ 0.0392 µM) | > 128 µg/mL | > 100 µg/mL | 4 µg/mL (≈ 5.22 µM) | 4 µg/mL (≈ 5.22 µM) | 0.05 µg/mL (≈ 0.0653 µM) | 1 µg/mL (≈ 1.31 µM) | 0.5 µg/mL (≈ 0.653 µM) | 0.03 µg/mL (≈ 0.0392 µM) | CC[C@H]1OC(=O)[C@H](C)C(=O)[C@H](C)[C@@H](O[C@@H]2O[C@H](C)C[C@H](N(C)C)[C@H]2O)[C@](C)(OC/C=C/c2ccc3cccnc3c2)C[C@@H](C)C(=O)[C@H](C)[C@H]2NC(=O)O[C@@]21C
